Data from ChEMBL document CHEMBL1136759, “Synthesis and antiviral activity of novel erythrofuranosyl imidazo[1,2-a]pyridine C-nucleosides constructed via palladium coupling of iodoimidazo[1,2-a]pyridines and dihydrofuran” (J Med Chem, 2003).

How the values were obtained:
[1] = system: KB; test: Inhibition of KB cell growth was determined; >100 indicates IC50 greater than the noted(highest) concentration tested.; type: functional, cell-based; details: Homo sapiens
Outline: (§1)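 KB cells seeded at 3000-5000 per well and incubated overnight. Compound added in quadruplicate at six to eight concentrations, then 48 h at 37 °C in CO2, covering about two population doublings. Cells fixed in 95% ethanol, stained with 0.1% crystal violet, dye eluted with acidified ethanol, read at 570 nm. IC50 by linear regression against log concentration.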

[2] = system: Human alphaherpesvirus 1; test: Antiviral activity against HSV-1 using ELISA assay; >100 indicates IC50 greater than the noted (highest) concentration tested.; type: functional, organism-based
Outline: (§2)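 BSC-1 cells seeded at 10000 per well in MEM(E) with 10% calf serum and incubated overnight. Drug added in quadruplicate with HSV-1 (KOS) at 100 pfu/well, then 3 days at 37 °C. Detection used HRP-conjugated rabbit anti-HSV-1 antibody with TMB substrate, read at 450 and 570 nm. IC50 from regression of % absorbance reduction versus log concentration.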

[3] = system: Human betaherpesvirus 5; test: Antiviral activity against HCMV using plaque reduction assay; >100 indicates IC50 greater than the noted(highest) concentration tested.; type: functional, organism-based
Outline: (§3)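 HFF cells in 24-well dishes infected with about 100 pfu HCMV (Towne strain) per cm2 cell sheet. After adsorption, drug in growth medium added to duplicate wells at four to eight concentrations. Incubated 7 days at 37 °C, then fixed and stained with crystal violet, and plaques counted microscopically. IC50 from linear regression of % plaque reduction versus log concentration. Means of 2–5 experiments.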

[4] = Visual cytotoxicity was scored on HFF cells at time of HCMV plaque enumeration; >100 indicates IC50 greater than the noted (highest) concentration tested.; type: functional, cell-based; details: Homo sapiens
Outline: (§4)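 Stationary HFF cells, not affected by virus, inspected microscopically for cytotoxicity at the time of plaque counting in the 7-day, 37 °C HCMV plaque assay. Drug was in growth medium. IC50 estimated from regression of % inhibition against log concentration.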

[5] = system: Human betaherpesvirus 5; test: Antiviral activity against HCMV using plaque reduction assay; >100 indicates IC50 greater than the noted (highest) concentration tested.; type: functional, organism-based; outline: as §3
[6] = Visual cytotoxicity was scored on HFF cells at time of HCMV plaque enumeration; >100 indicates IC50 greater than the noted(highest) concentration tested.; type: functional, cell-based; details: Homo sapiens; outline: as §4
[7] = system: Human alphaherpesvirus 1; test: Antiviral activity against HSV-1 using ELISA assay; type: functional, organism-based; outline: as §2
[8] = system: Human betaherpesvirus 5; test: Antiviral activity against HCMV using plaque reduction assay; type: functional, organism-based; outline: as §3
[9] = system: KB; test: Inhibition of KB cell growth was determined; type: functional, cell-based; details: Homo sapiens; outline: as §1
[10] = Visual cytotoxicity was scored on HFF cells at time of HCMV plaque enumeration; type: functional, cell-based; details: Homo sapiens; outline: as §4

Row | Structure (SMILES) | IC50 [1] [µM] | IC50 [2] [µM] | IC50 [3] [µM] | IC50 [4] [µM] | IC50 [8] [µM] | further results
1 | O[C@@H]1[C@H](O)CO[C@@H]1c1c(Cl)nc2ccc(Cl)cn12 | > 100 | > 100 | > 100 | > 100 |  | 
2 | O[C@@H]1[C@H](O)CO[C@@H]1c1c(Cl)nc2cc(Cl)c(Cl)cn12 |  | > 100 | > 100 |  |  | 
3 | O[C@@H]1C(c2c(Cl)nc3cc(Cl)c(Cl)cn23)OC[C@@H]1O (some centres not stated) | > 100 | > 100 |  | > 100 |  | IC50 [5]: > 100 µM
4 | O[C@@H]1COC(c2c(Cl)nc3ccc(Cl)cn23)[C@@H]1O (single isomer, unassigned) | > 100 | > 100 | > 100 |  |  | IC50 [6]: > 100 µM
5 | O[C@@H]1[C@H](O)CO[C@@H]1c1c(Cl)nc2cc(Cl)c(Cl)cn12 (stereo in doubt; 15a) | > 100 |  |  | > 100 | 8 | IC50 [7]: 24 µM
6 | O[C@@H]1[C@H](O)CO[C@@H]1c1c(Cl)nc2cc(Cl)c(Cl)cn12 (stereo in doubt; 20) |  |  |  |  | 2.9 | IC50 ([7]; Human alphaherpesvirus 1): 14 µM; IC50 [9]: 68 µM; IC50 [10]: 100 µM
